Calls of active or inactive are those of the source. The rule behind the calls is not given here.
Experiments:
[1] = molecular target: T1, Glutamate NMDA receptor; GRIN1/GRIN2A (Homo sapiens, UniProt Q05586+Q12879); experiment: Antagonist activity at NR1-1a/NR2A receptor expressed in Xenopus laevis oocytes assessed as inhibition of glutamate/glycine-induced current at -60mV holding potential by two-electrode voltage-clamp electrophysiology; type: functional, cell-based, Oocyte
Method in brief: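 Two-electrode voltage clamp at -60 mV holding potential on Xenopus oocytes expressing homomeric GluA1i or heteromeric GluN1/2A. Antagonist was co-applied with agonist: 100 μM glutamate for GluA1i, and 100 μM glutamate plus 100 μM glycine for GluN1/2A. IC50 came from concentration-inhibition curves of normalized currents (n = 3). The error term is given as the % difference between the IC50 and antilog(logIC50 + SEM).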

[2] = molecular target: T1, Glutamate NMDA receptor; GRIN1/GRIN2A; experiment: Antagonist activity at NR1-1a/NR2A receptor expressed in Xenopus laevis oocytes assessed as inhibition of glutamate/glycine-induced current at -80mV holding potential by two-electrode voltage-clamp electrophysiology; type: functional, cell-based; conditions: Oocyte
Method in brief: (§1)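 Holding-potential dependence was measured in oocytes expressing GluA1i or GluN1/2A at -40, -60 and -80 mV by two-electrode voltage clamp. One fixed toxin concentration, chosen from the -60 mV concentration-response data, was co-applied with 100 μM glutamate (GluA1i) or with glutamate plus glycine at 100 μM each (GluN1/2A). The read-out was the reduction in receptor current.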

[3] = Selectivity ratio of IC50 for NR1-1a/NR2A receptor to IC50 for GluR1
[4] = system: Glutamate receptor ionotropic, AMPA 1 (GluA1i); experiment: Antagonist activity at GluR1 expressed in Xenopus laevis oocytes assessed as inhibition of glutamate-induced current at -40mV holding potential by two-electrode voltage-clamp electrophysiology; conditions: Oocyte
[5] = system: Glutamate receptor ionotropic, AMPA 1 (GluA1i); experiment: Antagonist activity at GluR1 expressed in Xenopus laevis oocytes assessed as inhibition of glutamate-induced current at -80mV holding potential by two-electrode voltage-clamp electrophysiology; conditions: Oocyte
[6] = molecular target: T1, Glutamate NMDA receptor; GRIN1/GRIN2A; experiment: Antagonist activity at NR1-1a/NR2A receptor expressed in Xenopus laevis oocytes assessed as inhibition of glutamate/glycine-induced current at -40mV holding potential by two-electrode voltage-clamp electrophysiology; type: functional, cell-based; conditions: Oocyte; method in brief: as §1
[7] = system: Glutamate receptor ionotropic, AMPA 1 (GluA1i); experiment: Antagonist activity at GluR1 expressed in Xenopus laevis oocytes assessed as inhibition of glutamate-induced current at 0.1 uM at -60mV holding potential by two-electrode voltage-clamp electrophysiology; conditions: Oocyte
[8] = molecular target: T1, Glutamate NMDA receptor; GRIN1/GRIN2A; experiment: Antagonist activity at NR1-1a/NR2A receptor expressed in Xenopus laevis oocytes assessed as inhibition of glutamate/glycine-induced current at 0.1 uM at -60mV holding potential by two-electrode voltage-clamp electrophysiology; type: functional, cell-based; conditions: Oocyte
Method in brief: (§2)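 Single-concentration screen at 0.1 and 10 μM by two-electrode voltage clamp (-60 mV) in Xenopus oocytes. Toxin was co-applied with 100 μM glutamate (GluA1i) or with 100 μM glutamate plus 100 μM glycine (GluN1/2A). Percent inhibition was taken from the decrease in agonist-evoked current.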

[9] = molecular target: T1, Glutamate NMDA receptor; GRIN1/GRIN2A; experiment: Antagonist activity at NR1-1a/NR2A receptor expressed in Xenopus laevis oocytes assessed as inhibition of glutamate/glycine-induced current at 10 uM at -60mV holding potential by two-electrode voltage-clamp electrophysiology; type: functional, cell-based; conditions: Oocyte; method in brief: as §2

| SMILES | IC50 [1] | inhibition [2] | Ratio IC50 [3] | inhibition [4] | inhibition [5] | inhibition [6] | inhibition [7] | inhibition [8] | inhibition [9] |
| --- | --- | --- | --- | --- | --- | --- | --- | --- | --- |
| NCCCNCCCCNCCCNC(=O)[C@H](CC1CCCCC1)NC(=O)c1ccc(-c2ccccc2)cc1 | 1.45 µM | Active | 17 | Active | Active | Active | 35% | – | – |
| NCCCNCCCCNCCCNC(=O)[C@H](CC1CCCCC1)NC(=O)C1CCCCC1 | 0.656 µM | Active | 31 | Active | Active | Active | 35% | – | – |
| NCCCNCCCCNCCCNC(=O)[C@H](CNC(=O)Cc1ccccc1)NC(=O)C1CCCCC1 | 2.81 µM | – | – | – | – | – | 35% | – | – |
| NCCCNCCCCNCCCNC(=O)[C@H](CC1CCCCC1)NC(=O)C1CC1 | 2.57 µM | Active | – | – | – | Active | – | – | – |
| CCCC(=O)N[C@@H](CC1CCCCC1)C(=O)NCCCNCCCCNCCCN | 4.38 µM | Active | 137 | Active | Active | Active | 35% | – | – |
| CCCC(=O)N[C@@H](Cc1ccc(O)cc1)C(=O)NCCCNCCCCNCCCN [PHILANTHOTOXIN 343] | 2.74 µM | Active | – | – | – | Active | – | 9% | 61% |
| NCCCNCCCCNCCCNC(=O)[C@H](CCCNC(=O)Cc1ccccc1)NC(=O)C1CCCCC1 | 1.03 µM | – | – | – | – | – | 35% | – | – |
| NCCCNCCCCNCCCNC(=O)[C@H](CC1CCCCC1)NC(=O)CC12CC3CC(CC(C3)C1)C2 | 0.794 µM | Active | 8 | Active | Active | Active | 35% | – | – |
| NCCCNCCCCNCCCNC(=O)[C@H](CC1CCCCC1)NC(=O)Cc1cccc2ccccc12 | 0.047 µM | Active | 1 | Active | Active | Active | 35% | 63% | 92% |
